Data taken from ChEMBL document CHEMBL3120102, “Structure-based design, synthesis and biological evaluation of novel anthra[1,2-d]imidazole-6,11-dione homologues as potential antitumor agents” (2013).

Key:
Format in all cases: functional
MDA-MB-468 = assay: Cytotoxicity against human MDA-MB-468 cells assessed as growth inhibition after 48 hrs by SRB assay
In short: (§1)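 NCI 60-cell-line screen, five-dose stage: each cell line exposed for 48 h to five concentrations spanning five log steps; cellular protein measured by sulforhodamine B colorimetry. A time-zero cell control and plates without drug are used to derive GI50, TGI and LC50 from log-concentration dose-response curves.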

BT-549 = assay: Cytotoxicity against human BT549 cells assessed as growth inhibition after 48 hrs by SRB assay
In short: (§2)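 NCI 60-cell-line five-dose screen at […]. Drug exposure was 48 h, followed by sulforhodamine B protein staining. GI50, TGI and LC50 were calculated against a time-zero control and untreated plates, with dose–response curves plotted from log10 concentration.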

MDA-MB-231 = assay: Cytotoxicity against human MDA-MB-231 cells assessed as growth inhibition after 48 hrs by SRB assay; in short: as §1
PC-3 = assay: Cytotoxicity against human PC3 cells assessed as growth inhibition after 48 hrs by SRB assay; in short: as §1
TK-10 = assay: Cytotoxicity against human TK10 cells assessed as growth inhibition after 48 hrs by SRB assay
In short: (§3)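 NCI 60-cell-line screen, two stages. Five-dose testing at […]. Cellular protein measured by sulforhodamine B colorimetry after 48 h drug exposure. A time-zero control and drug-free plates are used to derive GI50, TGI and LC50 from dose-response curves plotted as log10 concentration per cell line.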

ACHN = assay: Cytotoxicity against human ACHN cells assessed as growth inhibition after 48 hrs by SRB assay; in short: as §2
A498 = assay: Cytotoxicity against human A498 cells assessed as growth inhibition after 48 hrs by SRB assay; in short: as §2
IGROV-1 = assay: Cytotoxicity against human IGROV1 cells assessed as growth inhibition after 48 hrs by SRB assay; in short: as §2
[1] = (§4) Cytotoxicity against human UACC257 cells assessed as growth inhibition after 48 hrs by SRB assay; conditions: UACC-257, 48 h; in short: as §3
UACC-257 = assay: as §4; in short: as §3
SK-MEL-28 = assay: Cytotoxicity against human SK-MEL-28 cells assessed as growth inhibition after 48 hrs by SRB assay; in short: as §1
MDA-MB-435 = assay: Cytotoxicity against human MDA-MB-435 cells assessed as growth inhibition after 48 hrs by SRB assay; in short: as §1
M14 = assay: Cytotoxicity against human M14 cells assessed as growth inhibition after 48 hrs by SRB assay; in short: as §2
U-251 = assay: Cytotoxicity against human U251 cells assessed as growth inhibition after 48 hrs by SRB assay; in short: as §3
SF-295 = assay: Cytotoxicity against human SF295 cells assessed as growth inhibition after 48 hrs by SRB assay; in short: as §1
SF-268 = assay: Cytotoxicity against human SF268 cells assessed as growth inhibition after 48 hrs by SRB assay; in short: as §1
KM12 = assay: Cytotoxicity against human KM12 cells assessed as growth inhibition after 48 hrs by SRB assay; in short: as §2
HCT-15 = assay: Cytotoxicity against human HCT15 cells assessed as growth inhibition after 48 hrs by SRB assay; in short: as §2
HCC 2998 = assay: Cytotoxicity against human HCC2998 cells assessed as growth inhibition after 48 hrs by SRB assay; in short: as §2
NCI-H522 = assay: Cytotoxicity against human NCI-H522 cells assessed as growth inhibition after 48 hrs by SRB assay; in short: as §1
NCI-H322M = assay: Cytotoxicity against human NCI-H322M cells assessed as growth inhibition after 48 hrs by SRB assay; in short: as §1
HOP-62 = assay: Cytotoxicity against human HOP62 cells assessed as growth inhibition after 48 hrs by SRB assay; in short: as §2
SR = assay: Cytotoxicity against human SR cells assessed as growth inhibition after 48 hrs by SRB assay; in short: as §3
RPMI-8226 = assay: Cytotoxicity against human RPMI8226 cells assessed as growth inhibition after 48 hrs by SRB assay; in short: as §1
MOLT-4 = assay: Cytotoxicity against human MOLT4 cells assessed as growth inhibition after 48 hrs by SRB assay; in short: as §1

Question: With `O=C1c2ccccc2C(=O)c2c1ccc1nc(SCCN3CCCC3)[nH]c21` as the compound, how does the “growth inhibition (GI)” value (MDA-MB-468) read?
Answer: Dose-dependent effect

Question: What about the GI50 (MDA-MB-468; MDA-MB-468, 48 h) of the same compound?
Answer: 1.33 µM

Question: What about the LC50 (MDA-MB-468; MDA-MB-468, 48 h) of the same compound?
Answer: 7.05 µM

Question: What about the TGI (MDA-MB-468; MDA-MB-468, 48 h) of the same compound?
Answer: 3.06 µM

Question: And the “growth inhibition (GI)” value (BT-549)?
Answer: Dose-dependent effect

Question: What about the GI50 (BT-549; BT-549, 48 h) of the same compound?
Answer: 12.5 µM

Question: And the LC50 (concentration killing 50% of cells) (BT-549; BT-549, 48 h)?
Answer: 55.8 µM

Question: What about the TGI (BT-549; BT-549, 48 h) of the same compound?
Answer: 26.4 µM

Question: What about the “growth inhibition (GI)” value (MDA-MB-231) of the same compound?
Answer: Dose-dependent effect

Question: What about the GI50 (MDA-MB-231; MDA-MB-231, 48 h) of the same compound?
Answer: 4.46 µM

Question: What about the LC50 (MDA-MB-231; MDA-MB-231, 48 h) of the same compound?
Answer: 43.9 µM

Question: And the TGI (MDA-MB-231; MDA-MB-231, 48 h)?
Answer: 16.2 µM

Question: And the “growth inhibition (GI)” value (PC-3)?
Answer: Dose-dependent effect

Question: What about the GI50 (PC-3; PC-3, 48 h) of the same compound?
Answer: 2.57 µM

Question: What about the LC50 (PC-3; PC-3, 48 h) of the same compound?
Answer: 43.4 µM

Question: And the TGI (PC-3; PC-3, 48 h)?
Answer: 11 µM

Question: And the “growth inhibition (GI)” value (TK-10)?
Answer: Dose-dependent effect

Question: What about the GI50 (TK-10; TK-10, 48 h) of the same compound?
Answer: 4.22 µM

Question: What about the LC50 (TK-10; TK-10, 48 h) of the same compound?
Answer: 46.8 µM

Question: And the TGI (TK-10; TK-10, 48 h)?
Answer: 19.1 µM

Question: What about the GI50 (ACHN) of the same compound?
Answer: 2.34 µM

Question: What about the TGI (ACHN) of the same compound?
Answer: 16.5 µM

Question: And the “growth inhibition (GI)” value (ACHN)?
Answer: Dose-dependent effect

Question: And the CC50 (ACHN; read-out: LC50 (the source's name))?
Answer: 41.1 µM

Question: What about the “growth inhibition (GI)” value (A498) of the same compound?
Answer: Dose-dependent effect

Question: What about the GI50 (A498; A498, 48 h) of the same compound?
Answer: 5.82 µM

Question: What about the TGI (A498; A498, 48 h) of the same compound?
Answer: 21.3 µM

Question: What about the CC50 (A498; A498, 48 h, read-out: LC50 (the source's name)) of the same compound?
Answer: 49.4 µM

Question: And the “growth inhibition (GI)” value (IGROV-1)?
Answer: Dose-dependent effect

Question: And the GI50 (IGROV-1; IGROV-1, 48 h)?
Answer: 0.56 µM

Question: What about the LC50 (IGROV-1; IGROV-1, 48 h) of the same compound?
Answer: 22.4 µM

Question: What about the TGI (IGROV-1; IGROV-1, 48 h) of the same compound?
Answer: 3.39 µM

Question: And the GI50 [1]?
Answer: 18 µM

Question: What about the LC50 [1] of the same compound?
Answer: 56.8 µM

Question: And the TGI [1]?
Answer: 31.9 µM

Question: What about the “growth inhibition (GI)” value (UACC-257) of the same compound?
Answer: Dose-dependent effect

Question: What about the “growth inhibition (GI)” value (SK-MEL-28) of the same compound?
Answer: Dose-dependent effect

Question: And the GI50 (SK-MEL-28; SK-MEL-28, 48 h)?
Answer: 2.2 µM

Question: What about the LC50 (SK-MEL-28; SK-MEL-28, 48 h) of the same compound?
Answer: 9.08 µM

Question: What about the TGI (SK-MEL-28; SK-MEL-28, 48 h) of the same compound?
Answer: 4.47 µM

Question: And the “growth inhibition (GI)” value (MDA-MB-435)?
Answer: Dose-dependent effect

Question: What about the GI50 (MDA-MB-435; MDA-MB-435, 48 h) of the same compound?
Answer: 4.18 µM

Question: And the LC50 (MDA-MB-435; MDA-MB-435, 48 h)?
Answer: 43.9 µM

Question: And the TGI (MDA-MB-435; MDA-MB-435, 48 h)?
Answer: 16.2 µM

Question: And the “growth inhibition (GI)” value (M14)?
Answer: Dose-dependent effect

Question: And the GI50 (M14; M14, 48 h)?
Answer: 8.24 µM

Question: And the LC50 (M14; M14, 48 h)?
Answer: 47.9 µM

Question: And the TGI (M14; M14, 48 h)?
Answer: 21.2 µM

Question: What about the “growth inhibition (GI)” value (U-251) of the same compound?
Answer: Dose-dependent effect

Question: And the GI50 (U-251; U-251, 48 h)?
Answer: 6.84 µM

Question: What about the TGI (U-251; U-251, 48 h) of the same compound?
Answer: 20.3 µM

Question: And the CC50 (U-251; U-251, 48 h, read-out: LC50 (the source's name))?
Answer: 47.1 µM

Question: And the “growth inhibition (GI)” value (SF-295)?
Answer: Dose-dependent effect

Question: And the GI50 (SF-295; SF-295, 48 h)?
Answer: 14.2 µM

Question: And the LC50 (SF-295; SF-295, 48 h)?
Answer: 60.9 µM

Question: And the TGI (SF-295; SF-295, 48 h)?
Answer: 29.4 µM

Question: And the “growth inhibition (GI)” value (SF-268)?
Answer: Dose-dependent effect

Question: And the GI50 (SF-268; SF-268, 48 h)?
Answer: 9.54 µM

Question: And the LC50 (concentration killing 50% of cells relative to time zero) (SF-268; SF-268, 48 h)?
Answer: 52.9 µM

Question: What about the TGI (SF-268; SF-268, 48 h) of the same compound?
Answer: 22.8 µM

Question: And the “growth inhibition (GI)” value (KM12)?
Answer: Dose-dependent effect

Question: What about the GI50 (KM12; KM12, 48 h) of the same compound?
Answer: 2.32 µM

Question: What about the TGI (KM12; KM12, 48 h) of the same compound?
Answer: 6.16 µM

Question: What about the CC50 (KM12; KM12, 48 h, read-out: LC50 (the source's name)) of the same compound?
Answer: 24.4 µM

Question: And the “growth inhibition (GI)” value (HCT-15)?
Answer: Dose-dependent effect

Question: What about the GI50 (HCT-15; HCT-15, 48 h) of the same compound?
Answer: 1.62 µM

Question: What about the LC50 (concentration killing 50% of cells) (HCT-15; HCT-15, 48 h) of the same compound?
Answer: 34.7 µM

Question: What about the TGI (HCT-15; HCT-15, 48 h) of the same compound?
Answer: 10.3 µM

Question: And the “growth inhibition (GI)” value (HCC 2998)?
Answer: Dose-dependent effect

Question: And the GI50 (HCC 2998; HCC 2998, 48 h)?
Answer: 4.91 µM

Question: What about the TGI (HCC 2998; HCC 2998, 48 h) of the same compound?
Answer: 18.5 µM

Question: And the CC50 (HCC 2998; HCC 2998, 48 h, read-out: LC50 (the source's name))?
Answer: 46 µM

Question: And the “growth inhibition (GI)” value (NCI-H522)?
Answer: Dose-dependent effect

Question: What about the TGI (NCI-H522; NCI-H522, 48 h) of the same compound?
Answer: 32.5 µM

Question: What about the TGI (NCI-H322M) of the same compound?
Answer: 21.4 µM

Question: And the “growth inhibition (GI)” value (NCI-H322M)?
Answer: Dose-dependent effect

Question: What about the “growth inhibition (GI)” value (HOP-62) of the same compound?
Answer: Dose-dependent effect

Question: What about the GI50 (HOP-62; HOP-62, 48 h) of the same compound?
Answer: 18 µM

Question: And the TGI (HOP-62; HOP-62, 48 h)?
Answer: 33.2 µM

Question: And the GI50 (SR)?
Answer: 1.48 µM

Question: What about the LC50 (50% lethal concentration) (SR) of the same compound?
Answer: 86.3 µM

Question: What about the TGI (SR) of the same compound?
Answer: 4.19 µM

Question: What about the “growth inhibition (GI)” value (SR) of the same compound?
Answer: Dose-dependent effect

Question: And the “growth inhibition (GI)” value (RPMI-8226)?
Answer: Dose-dependent effect

Question: And the GI50 (RPMI-8226; RPMI-8226, 48 h)?
Answer: 1.79 µM

Question: What about the LC50 (concentration causing 50% net cell kill) (RPMI-8226; RPMI-8226, 48 h) of the same compound?
Answer: 15.4 µM

Question: What about the TGI (RPMI-8226; RPMI-8226, 48 h) of the same compound?
Answer: 4.31 µM

Question: What about the “growth inhibition (GI)” value (MOLT-4) of the same compound?
Answer: Dose-dependent effect

Question: What about the GI50 (MOLT-4; MOLT-4, 48 h) of the same compound?
Answer: 1.51 µM

Question: What about the LC50 (50% lethal concentration) (MOLT-4; MOLT-4, 48 h) of the same compound?
Answer: 19.1 µM

Question: And the TGI (MOLT-4; MOLT-4, 48 h)?
Answer: 4.29 µM
